Calls of active or inactive are those of the source.
Experiments:
Hepacivirus hominis [1] = assay: Inhibition of HCV NS3 helicase overexpressed in Escherichia coli BL21(DE3) assessed as inhibition of DNA unwinding activity at 10 uM by FRET assay
[2] = tested on: Severe acute respiratory syndrome-related coronavirus; assay: Inhibition of SARS coronavirus nsP13 helicase activity expressed in Escherichia coli Rosetta assessed inhibition of DNA unwinding activity at 10 uM by FRET assay
Procedure, shortened: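 FRET dsDNA-unwinding assay using fluorescein/TAMRA-labelled duplex. When nsP13 unwinds the duplex, fluorescein emission is unquenched. Compound was added to the unwinding reaction at 10 µM, and fluorescence was read at 535 nm.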

Hepacivirus hominis [3] = assay: Inhibition of HCV NS3 helicase ATP hydrolysis activity overexpressed in Escherichia coli BL21(DE3) assessed as inhibition of inorganic phosphate release by AM/MG-based colometric analysis in the presence of M13 ssDNA

Measured: inhibition

CC(C)=CCC[C@](C)(O[C@@H]1O[C@H](CO[C@@H]2O[C@H](CO)[C@@H](O)[C@H](O)[C@H]2O)[C@@H](O)[C@H](O)[C@H]1O)[C@H]1CC[C@]2(C)[C@@H]1[C@H](O)C[C@@H]1[C@@]3(C)CC[C@H](O[C@@H]4O[C@H](CO)[C@@H](O)[C@H](O)[C@H]4O)C(C)(C)[C@@H]3CC[C@]12C
inactive: all assays above

CC(C)=CCC[C@](C)(O[C@@H]1O[C@H](CO[C@@H]2O[C@H](CO)[C@@H](O)[C@H](O)[C@H]2O)[C@@H](O)[C@H](O)[C@H]1O)[C@H]1CC[C@]2(C)[C@@H]1[C@H](O)C[C@@H]1[C@@]3(C)CC[C@H](O[C@@H]4O[C@H](CO)[C@@H](O)[C@H](O)[C@H]4O[C@@H]4O[C@H](CO)[C@@H](O)[C@H](O)[C@H]4O)C(C)(C)[C@@H]3CC[C@]12C
inactive: all assays above

O=c1c(O)c(-c2ccc(O)cc2)oc2cc(O)cc(O)c12
inactive: all assays above

C[C@H]1C(=O)CC[C@@H]2[C@]1(C)CC[C@H]1[C@@]2(C)CC[C@@]2(C)[C@@H]3CC(C)(C)CC[C@]3(C)CC[C@]12C
inactive: all assays above

O=C(/C=C/c1ccccc1)NCCCCNC(=O)c1ccc(O)cc1
inactive: all assays above

O=c1cc(-c2ccccc2)oc2cc(O)c(O)c(O)c12
inactive: all assays above

O=C(O[C@H]1[C@@H]2C=CO[C@@H](O[C@@H]3O[C@H](CO)[C@@H](O)[C@H](O)[C@H]3O)[C@@H]2[C@@]2(CO)O[C@@H]12)c1ccc(O)c(O)c1
inactive: all assays above

O=c1c(-c2ccc(O[C@@H]3O[C@H](CO)[C@@H](O)[C@H](O)[C@H]3O)cc2)coc2cc(O)cc(O)c12
inactive: all assays above

COc1ccc(/C=C/C(=O)O[C@H]2[C@@H]3C=CO[C@@H](O[C@@H]4O[C@H](CO)[C@@H](O)[C@H](O)[C@H]4O)[C@@H]3[C@@]3(CO)O[C@@H]23)cc1O
inactive: all assays above

C=C(C)C(C)CC[C@@H](C)[C@H]1CC[C@@]2(C)[C@@H]3CC[C@H]4C(C)(C)C(=O)CC[C@]4(C)C3=CC[C@]12C (some centres undefined)
inactive: all assays above

C/C=C(/C)C(=O)O[C@H]1Cc2c(cc3oc(C)cc(=O)c3c2O)OC1(C)C
inactive: all assays above

COc1c2c(cc3oc(C)cc(=O)c13)OC(C(C)(C)O)C2 (centres undefined)
inactive: all assays above

COc1c2c(cc3oc(C)cc(=O)c13)OC(C(C)(C)O[C@H]1O[C@@H](CO)[C@H](O)[C@@H](O)[C@@H]1O)C2 (some centres undefined)
inactive: all assays above

C=C(C)C(C)(C)CC[C@@H](C)[C@H]1CC[C@@]2(C)[C@@H]3CC[C@H]4C(C)(C)C(=O)CC[C@]4(C)C3=CC[C@]12C
inactive: all assays above

O=c1c(O)c(-c2ccccc2)oc2cc(O)cc(O)c12
inactive: all assays above

COc1c(O)cc2oc3cc(O)c(CC=C(C)C)c(O)c3c(=O)c2c1CC=C(C)C
inactive: all assays above

O=C(O)c1cc(O)c(O)c(O)c1
inactive: all assays above

O=C1C[C@@H](c2ccc(O)cc2)Oc2cc(O)cc(O)c21
inactive: all assays above

From ChEMBL document CHEMBL2057104, “Identification of myricetin and scutellarein as novel chemical inhibitors of the SARS coronavirus helicase, nsP13” (Bioorg Med Chem Lett, 2012)
